pKi: −log10 of the molar value.
Tests used:
[1] = target: T1, Alpha-1D adrenergic receptor (Rattus norvegicus, UniProt P23944); experiment: Antagonist activity at adrenergic Alpha-1D receptor in rat aorta; assay type: functional, tissue-based; conditions: read-out: pA2 (converted)
T1 sequence (P23944 whole entry): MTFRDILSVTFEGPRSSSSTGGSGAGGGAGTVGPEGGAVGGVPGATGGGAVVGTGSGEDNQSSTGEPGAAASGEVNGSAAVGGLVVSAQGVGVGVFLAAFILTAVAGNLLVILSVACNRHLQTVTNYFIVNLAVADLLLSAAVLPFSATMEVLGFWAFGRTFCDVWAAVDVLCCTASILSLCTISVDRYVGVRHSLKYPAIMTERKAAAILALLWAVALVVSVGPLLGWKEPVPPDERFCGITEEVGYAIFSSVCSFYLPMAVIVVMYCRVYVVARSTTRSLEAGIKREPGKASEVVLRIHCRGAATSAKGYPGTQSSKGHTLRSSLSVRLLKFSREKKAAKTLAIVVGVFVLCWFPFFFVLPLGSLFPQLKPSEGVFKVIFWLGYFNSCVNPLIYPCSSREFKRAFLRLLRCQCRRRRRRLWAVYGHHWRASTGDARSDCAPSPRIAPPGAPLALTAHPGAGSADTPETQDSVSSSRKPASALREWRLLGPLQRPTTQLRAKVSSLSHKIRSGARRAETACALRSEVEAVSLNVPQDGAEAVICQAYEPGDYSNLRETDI
In short: (§1)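 Isolated tissues: guinea pig spleen (α1B), rat aorta (α1D), rat tail artery (α1A). Two cumulative noradrenaline concentration-response curves per tissue, 60 min apart, without then with antagonist. Apparent pA2 = −log[B] + log(r − 1), where r is the ratio of agonist EC50 with and without antagonist. EC50 taken at the curve midpoint. Means ± SEM, 4–8 separate experiments.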

[2] = target: T2, Alpha-1A adrenergic receptor (Rattus norvegicus, UniProt P43140); experiment: Antagonist activity at adrenergic alpha1A receptor in rat tail artery; assay type: functional, tissue-based; conditions: read-out: pA2 (converted); in short: as §1
T2 sequence (P43140 whole entry): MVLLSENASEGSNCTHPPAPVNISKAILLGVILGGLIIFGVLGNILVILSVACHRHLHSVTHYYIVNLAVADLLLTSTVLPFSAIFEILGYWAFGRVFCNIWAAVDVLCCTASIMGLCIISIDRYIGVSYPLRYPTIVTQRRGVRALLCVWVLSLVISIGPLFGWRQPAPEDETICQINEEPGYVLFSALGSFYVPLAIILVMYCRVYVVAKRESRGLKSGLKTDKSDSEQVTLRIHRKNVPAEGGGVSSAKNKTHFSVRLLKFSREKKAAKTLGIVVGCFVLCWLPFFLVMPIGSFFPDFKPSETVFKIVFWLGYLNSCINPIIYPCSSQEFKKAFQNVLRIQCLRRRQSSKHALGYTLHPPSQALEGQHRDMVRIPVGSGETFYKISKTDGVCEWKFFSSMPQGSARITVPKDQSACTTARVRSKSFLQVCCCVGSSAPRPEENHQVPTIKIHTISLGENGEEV

[3] = target: Alpha-1 adrenergic receptor (Rattus norvegicus); experiment: Binding affinity to adrenergic alpha1 receptor in rat brain
[4] = target: Alpha-1B adrenergic receptor (Cavia porcellus); experiment: Antagonist activity at adrenergic Alpha-1B receptor in guinea pig spleen; conditions: read-out: pA2 (converted)

| Structure (SMILES) | Kb [1] [nM] | Kb [2] [nM] | pKi [3] | Kb [4] [nM] |
| --- | --- | --- | --- | --- |
| CN1C(=O)N(CC(O)CN2CCN(c3ccccc3F)CC2)C(c2ccccc2)(c2ccccc2)C1=O (centres undefined) | 245 | 891 | 6.25 | 1820 |
| COC(=O)CN1C(=O)N(CC(O)CN2CCN(c3ccccc3)CC2)C(c2ccccc2)(c2ccccc2)C1=O (centres undefined) | 4370 | – | – | – |
| COc1ccccc1N1CCN(CC(O)CN2C(=O)NC(=O)C2(c2ccccc2)c2ccccc2)CC1 (centres undefined) | 112 | – | – | – |
| CCOc1ccccc1N1CCN(CC(O)CN2C(=O)N(C)C(=O)C2(c2ccccc2)c2ccccc2)CC1 (centres undefined) | 195 | – | – | – |

The next lines start with the values.

| Kb [1] [nM] | Kb [2] [nM] | pKi [3] | Kb [4] [nM] | Structure (SMILES) |
| --- | --- | --- | --- | --- |
| 70.8 | – | – | – | CCOC(=O)C(C)N1C(=O)N(CC(O)CN2CCN(c3ccccc3OC)CC2)C(c2ccccc2)(c2ccccc2)C1=O (centres undefined) |
| 1350 | – | – | – | CCOC(=O)CN1C(=O)N(CC(O)CN2CCN(c3ccccc3OC)CC2)C(c2ccccc2)(c2ccccc2)C1=O (centres undefined) |
| 269 | – | – | – | CCOc1ccccc1N1CCN(CC(O)CN2C(=O)N(C(C)C(=O)OC)C(=O)C2(c2ccccc2)c2ccccc2)CC1 (centres undefined) |
| 141 | – | – | – | COc1ccccc1N1CCN(CC(O)CN2C(=O)N(C)C(=O)C2(c2ccccc2)c2ccccc2)CC1 (centres undefined) |
| 347 | 155 | 6.98 | 851 | COC(=O)C(C)N1C(=O)N(CC(O)CN2CCN(c3ccccc3OC)CC2)C(c2ccccc2)(c2ccccc2)C1=O (centres undefined) |
| 295 | 224 | 6.70 | 1260 | COC(=O)CN1C(=O)N(CC(O)CN2CCN(c3ccccc3OC)CC2)C(c2ccccc2)(c2ccccc2)C1=O (centres undefined) |

From ChEMBL document CHEMBL1255177, “Search for influence of spatial properties on affinity at α1-adrenoceptor subtypes for phenylpiperazine derivatives of phenytoin” (Bioorg Med Chem Lett, 2010)
